The source of these data is ChEMBL document CHEMBL4049422, “Discovery of Novel Indazole Derivatives as Orally Available β3-Adrenergic Receptor Agonists Lacking Off-Target-Based Cardiovascular Side Effects” (J Med Chem, 2017).

The target of data set [1] is Beta-3 adrenergic receptor (Homo sapiens, UniProt P13945). Briefly: Intrinsic activity at recombinant human beta3 adrenergic receptor expressed in CHO cells assessed as accumulation of cyclic AMP after 30 mins relative to isoproterenol. In kind it is cell-based.
Chain of Beta-3 adrenergic receptor (P13945 whole entry, looked up): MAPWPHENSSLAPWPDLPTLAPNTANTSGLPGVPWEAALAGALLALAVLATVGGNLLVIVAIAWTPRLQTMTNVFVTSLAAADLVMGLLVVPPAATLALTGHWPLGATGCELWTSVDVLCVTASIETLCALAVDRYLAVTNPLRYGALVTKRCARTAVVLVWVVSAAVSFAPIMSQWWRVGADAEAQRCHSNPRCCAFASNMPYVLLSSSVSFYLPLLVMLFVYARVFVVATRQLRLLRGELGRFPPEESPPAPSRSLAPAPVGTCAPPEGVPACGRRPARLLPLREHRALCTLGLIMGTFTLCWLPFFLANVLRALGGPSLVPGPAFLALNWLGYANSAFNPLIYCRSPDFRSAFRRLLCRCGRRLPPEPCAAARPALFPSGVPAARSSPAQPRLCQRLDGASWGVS
A short description of data set [2]: Cmax in Sprague-Dawley rat at 5 mg/kg, po by LC-MS/MS analysis. In kind it is ADME, organism-based. Details: dose 5 mg/kg, route oral. The following applies: in vivo. An outline of the steps:
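Male Sprague-Dawley rats (n = 2 or 3) dosed orally at 5 mg/kg in saline or water (5 mL/kg). Blood taken from the subclavian vein at 0.5, 1, 2, 4, 6 and 8 h; plasma separated by centrifugation, stored at -20 °C, and drug levels measured by LC-MS/MS. Values are mean ± SD (n = 3) or the average of two experiments.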

A short description of data set [3]: Membrane permeability in MDCK cells at 50 uM after 60 mins by LC-MS/MS analysis. The conditions noted are these: dog, read-out: permeability. The class given is ADME, cell-based, Canis lupus familiaris.
Data set [4] concerns the target CYP2D6 (Homo sapiens, UniProt P10635). Put plainly: Inhibition of CYP2D6 (unknown origin) at 10 uM relative to control. In kind it is ADME.

The structures appear in SMILES notation. Where only a bound is given, the exact number is not on record here.

Chain of CYP2D6 (P10635 whole entry): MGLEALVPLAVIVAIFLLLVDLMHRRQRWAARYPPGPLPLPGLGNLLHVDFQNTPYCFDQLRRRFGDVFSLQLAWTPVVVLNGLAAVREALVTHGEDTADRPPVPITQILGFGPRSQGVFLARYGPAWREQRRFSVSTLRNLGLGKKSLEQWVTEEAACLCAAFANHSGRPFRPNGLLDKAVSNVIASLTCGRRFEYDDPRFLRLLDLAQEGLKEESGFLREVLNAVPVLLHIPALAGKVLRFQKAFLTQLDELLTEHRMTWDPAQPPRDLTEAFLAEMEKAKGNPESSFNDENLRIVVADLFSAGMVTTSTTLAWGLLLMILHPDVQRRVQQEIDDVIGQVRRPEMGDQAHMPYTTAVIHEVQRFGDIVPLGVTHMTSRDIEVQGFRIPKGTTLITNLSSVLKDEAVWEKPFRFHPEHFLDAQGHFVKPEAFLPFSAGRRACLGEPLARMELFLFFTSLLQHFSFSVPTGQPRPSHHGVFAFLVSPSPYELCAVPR

As for `Cc1n[nH]c2cc(OCCNC[C@H](O)c3cccc(NS(=O)(=O)C4CCC4)c3)ccc12`, in data set [1], the Intrinsic activity turned out to be 105%. The same compound registered a Cmax in data set [2] of 119 ng/mL. The Papp at 1 h, 50 µM in data set [3] was found to be 5 ×10⁻⁶ cm/s. In data set [4], the inhibition at 10 µM is < 34%.

Broadly, the Cmax is the maximum level reached in the sampled fluid or tissue. The term inhibition denotes how much of the control response was suppressed. A high value points to a strong effect.
